The source made the active and inactive calls. The calls are words filed in the database; no cut-off is given here.
Columns and labels:
MCF7 [1] = test: Cell cycle arrest in human MCF7 cells assessed as accumulation at subG1 phase at 8 nM after 24 hrs by DAPI-staining based FACS analysis (reference value: 1.4%); type: functional
MCF7 [2] = test: Cell cycle arrest in human MCF7 cells assessed as accumulation at G0/G1 phase at 8 nM after 24 hrs by DAPI-staining based FACS analysis (reference value: 65.5%); type: functional
MCF7 [3] = test: Cell cycle arrest in human MCF7 cells assessed as accumulation at S phase at 8 nM after 24 hrs by DAPI-staining based FACS analysis (reference value: 10.6%); type: functional
MCF7 [4] = test: Cell cycle arrest in human MCF7 cells assessed as accumulation at G2/M phase at 8 nM after 24 hrs by DAPI-staining based FACS analysis (reference value: 22.3%); type: functional
MDA-MB-231 [5] = test: Cell cycle arrest in human MDA-MB-231 cells assessed as accumulation at G0/G1 phase at 8 nM after 24 hrs by DAPI-staining based FACS analysis (reference value: 70.7%); type: functional
MDA-MB-231 [6] = test: Cell cycle arrest in human MDA-MB-231 cells assessed as accumulation at G2/M phase at 8 nM after 24 hrs by DAPI-staining based FACS analysis (reference value: 15.5%); type: functional
Homo sapiens [7] = species on record: Homo sapiens; test: Destabilization of microtubule network in human MCF7 cells at 8 nM after 24 hrs by fluorescence microscopic analysis; type: cell-based
MDA-MB-468 [8] = test: Cell cycle arrest in human MDA-MB-468 cells assessed as accumulation at subG1 phase at 50 nM after 24 hrs by DAPI-staining based FACS analysis (reference value: 0.2%); type: functional
HT-29 = test: Antiproliferative activity against human HT-29 cells after 48 hrs by SRB assay; type: functional, cell-based; conditions: HT-29, 48 h
In short: (§1)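 SRB assay run as in the NCI screen with slight modifications. Seeding: HT-29 5.0 x 10^3, M21 3.5 x 10^3, MCF7 7.5 x 10^3 cells; cells preincubated 24 h. Drug in DMSO added at 0.75 to 1.0 x 10^5 nM for 48 h. TCA fixation, sulforhodamine B staining, absorbance 530-565 nm. At least two experiments in triplicate; runs accepted only when relative SD < 10%.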

M21 = test: Antiproliferative activity against human M21 cells after 48 hrs by SRB assay; type: functional, cell-based; conditions: M21, 48 h; in short: as §1
MCF7 [9] = test: Antiproliferative activity against human MCF7 cells after 48 hrs by SRB assay; type: functional, cell-based; conditions: MCF7, 48 h; in short: as §1
MCF7 [10] = test: Cell cycle arrest in human MCF7 cells assessed as accumulation at subG1 phase at 50 nM after 24 hrs by DAPI-staining based FACS analysis (reference value: 1.4%); type: functional
MCF7 [11] = test: Cell cycle arrest in human MCF7 cells assessed as accumulation at S phase at 50 nM after 24 hrs by DAPI-staining based FACS analysis (reference value: 10.6%); type: functional
MCF7 [12] = test: Cell cycle arrest in human MCF7 cells assessed as accumulation at G2/M phase at 50 nM after 24 hrs by DAPI-staining based FACS analysis (reference value: 22.3%); type: functional
MDA-MB-231 [13] = test: Cell cycle arrest in human MDA-MB-231 cells assessed as accumulation at G2/M phase at 50 nM after 24 hrs by DAPI-staining based FACS analysis (reference value: 15.5%); type: functional
Homo sapiens [14] = species on record: Homo sapiens; test: Destabilization of microtubule network in human MCF7 cells at 50 nM after 24 hrs by fluorescence microscopic analysis; type: cell-based
Homo sapiens [15] = species on record: Homo sapiens; test: Destabilization of microtubule network in human MDA-MB-231 cells at 50 nM after 24 hrs by fluorescence microscopic analysis; type: cell-based
MDA-MB-468 [16] = test: Cytotoxicity against human MDA-MB-468 cells after 72 hrs in presence of CYP1A1 inhibitor alpha-naphthoflavone by SRB assay; type: functional, cell-based
In short: (§2)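 MDA-MB-468 cells co-incubated for 72 h with drug plus a subtoxic concentration of a CYP inhibitor. Viability read by SRB assay: TCA fixation, sulforhodamine B staining, absorbance at 530-565 nm.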

MDA-MB-468 [17] = test: Cytotoxicity against human MDA-MB-468 cells after 72 hrs in presence of CYP1A1 inhibitor ketoconazole by SRB assay; type: functional, cell-based
In short: (§3)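 MDA-MB-468 cells (5.0 x 10^3/well) seeded and incubated 24 h. Drug freshly dissolved in DMSO, given at 0.75 to 1.0 x 10^5 nM, together with subtoxic CYP inhibitor, for 72 h. Cells fixed with cold 10% TCA and stained with 0.1% sulforhodamine B. Bound dye taken up in 10 mM Tris, absorbance read at 530-565 nm. At least two experiments, triplicate cultures.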

MDA-MB-468 [18] = test: Cytotoxicity against human MDA-MB-468 cells after 72 hrs in presence of CYP1A1 inhibitor tacrine by SRB assay; type: functional, cell-based; in short: as §3
MDA-MB-468 [19] = test: Cytotoxicity against human MDA-MB-468 cells after 72 hrs in presence of CYP1A1 inhibitor capsaicin by SRB assay; type: functional, cell-based; in short: as §2
MDA-MB-468 [20] = test: Cytotoxicity against human MDA-MB-468 cells after 72 hrs in presence of CYP inhibitor aniline by SRB assay; type: functional, cell-based; in short: as §2
MDA-MB-468 [21] = test: Cytotoxicity against human MDA-MB-468 cells after 72 hrs in presence of CYP inhibitor mefipristone by SRB assay; type: functional, cell-based; in short: as §2
MDA-MB-468 [22] = test: Cytotoxicity against human MDA-MB-468 cells after 72 hrs in presence of CYP inhibitor salicylamide by SRB assay; type: functional, cell-based; in short: as §2
CYP1A1 mRNA = test: Upregulation of CYP1A1 mRNA expression in human MCF7 cells at 10 nM after 18 hrs by quantitative PCR analysis relative to control; type: ADME, cell-based; conditions: read-out: FC
In short: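 MCF7 cells exposed to 10 nM drug for 18 and 24 h. RNA extracted with TriReagent, reverse-transcribed with M-MuLV, random hexamers and oligo(dT). 4 ng cDNA run in quadruplicate with SYBR Green, 40 cycles at 95 °C/60 °C. Relative expression by the 2^-ΔΔCt method, normalized to ACTB and B2M.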

Cytochrome P450 3A4 = Cytochrome P450 3A4 (Homo sapiens, UniProt P08684); test: Prodrug activation assessed as human supersomes CYP3A4-mediated 3,4,5-trimethoxyphenyl 4-(2-oxoimidazolidin-1-yl)benzenesulfonate formation after 4 hrs by HPLC-MS analysis; type: ADME; conditions: recombinant enzyme
Cytochrome P450 3A4, sequence (P08684 whole entry): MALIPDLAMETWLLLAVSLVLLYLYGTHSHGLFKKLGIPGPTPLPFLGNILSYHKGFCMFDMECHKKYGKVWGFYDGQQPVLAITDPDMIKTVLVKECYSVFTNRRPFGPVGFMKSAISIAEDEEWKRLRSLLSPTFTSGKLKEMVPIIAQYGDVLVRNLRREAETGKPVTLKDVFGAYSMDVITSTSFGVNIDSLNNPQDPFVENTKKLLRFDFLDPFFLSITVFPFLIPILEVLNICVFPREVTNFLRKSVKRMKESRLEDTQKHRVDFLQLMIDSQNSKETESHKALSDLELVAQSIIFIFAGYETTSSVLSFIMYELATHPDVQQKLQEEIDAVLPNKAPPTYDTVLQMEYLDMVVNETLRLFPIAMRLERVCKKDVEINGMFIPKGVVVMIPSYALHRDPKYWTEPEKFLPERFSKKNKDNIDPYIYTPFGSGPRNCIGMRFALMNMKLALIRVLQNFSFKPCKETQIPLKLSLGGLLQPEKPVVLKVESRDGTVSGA

COc1cc(OS(=O)(=O)c2ccc(N3CCNC3=O)cc2)cc(OC)c1OC showed an Activity (MCF7 [1]) of 35.6%, an Activity (MCF7 [2]) of 9.6% and an Activity (MCF7 [3]) of 10.7%. It also gave an Activity (MCF7 [4]) of 44.1%, an Activity (MDA-MB-231 [5]) of 7.3% and an Activity (MDA-MB-231 [6]) of 76.6%. The Activity (Homo sapiens [7]) was “Active”.

CCCCN1CCN(c2ccc(S(=O)(=O)Oc3cc(OC)c(OC)c(OC)c3)cc2)C1=O gave an Activity (MDA-MB-468 [8]) of 1.3%, an IC50 (HT-29) of 3.6 µM and an IC50 (M21) of 3.8 µM. The IC50 (MCF7 [9]) was 0.01 µM, the Activity (MCF7 [10]) was 4.3% and the Activity (MCF7 [11]) was 1.8%. For the same compound, the Activity (MCF7 [12]) was 90.2%, the Activity (MDA-MB-231 [13]) was 15.6% and the Activity (Homo sapiens [14]) was “Active”. For the same compound, the Activity (Homo sapiens [15]) was “inactive”, the Activity (MDA-MB-468 [16]) was “inactive” and the Activity (MDA-MB-468 [17]) was “inactive”. The Activity (MDA-MB-468 [18]) was “inactive”, the Activity (MDA-MB-468 [19]) was “inactive” and the Activity (MDA-MB-468 [20]) was “Active”. The Activity (MDA-MB-468 [21]) was “Active”, the Activity (MDA-MB-468 [22]) was “Active” and the fold induction at 18 h, 0.01 µM (CYP1A1 mRNA) was 2. The Drug metabolism (Cytochrome P450 3A4) was “Metabolite_Notdetected”.

Source: ChEMBL document CHEMBL4014335, “Activation of Phenyl 4-(2-Oxo-3-alkylimidazolidin-1-yl)benzenesulfonates Prodrugs by CYP1A1 as New Antimitotics Targeting Breast Cancer Cells” (J Med Chem, 2017)
